Source: ChEMBL document CHEMBL3627676, “Modulation of disulfide dual ENKephalinase inhibitors (DENKIs) activity by a transient N-protection for pain alleviation by oral route” (Eur J Med Chem, 2015)
The source made the active and inactive calls.

What was measured:
Neprilysin = Neprilysin (Homo sapiens, UniProt P08473); test: Inhibition of recombinant human Neprilysin using Suc-Ala-Ala-Phe-AMC as substrate preincubated for 30 mins followed by substrate addition measured after 30 mins by fluorometry
Chain of Neprilysin (P08473 whole entry): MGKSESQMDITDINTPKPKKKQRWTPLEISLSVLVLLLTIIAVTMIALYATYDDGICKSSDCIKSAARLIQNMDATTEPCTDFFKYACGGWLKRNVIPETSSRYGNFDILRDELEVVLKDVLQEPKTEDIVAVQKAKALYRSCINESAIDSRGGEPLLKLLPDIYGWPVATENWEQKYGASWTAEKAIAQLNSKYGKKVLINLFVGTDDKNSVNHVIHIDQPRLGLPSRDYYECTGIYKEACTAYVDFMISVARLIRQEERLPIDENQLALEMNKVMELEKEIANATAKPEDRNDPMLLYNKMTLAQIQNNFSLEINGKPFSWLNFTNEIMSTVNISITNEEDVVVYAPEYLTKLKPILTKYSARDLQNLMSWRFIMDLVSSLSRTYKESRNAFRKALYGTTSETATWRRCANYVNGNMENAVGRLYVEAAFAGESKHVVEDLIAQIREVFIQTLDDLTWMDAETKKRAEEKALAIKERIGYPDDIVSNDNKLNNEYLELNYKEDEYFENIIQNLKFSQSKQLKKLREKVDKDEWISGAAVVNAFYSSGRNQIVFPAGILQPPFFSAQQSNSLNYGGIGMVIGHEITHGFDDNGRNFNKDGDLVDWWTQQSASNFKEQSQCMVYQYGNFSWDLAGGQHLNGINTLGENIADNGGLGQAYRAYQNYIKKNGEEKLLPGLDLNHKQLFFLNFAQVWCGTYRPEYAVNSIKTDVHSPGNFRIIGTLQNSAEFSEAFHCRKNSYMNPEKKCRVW

Plasma [1] = test: Prodrug conversion in Sprague-Dawley rat plasma assessed as formation of 1-{1-[2-(Carboxymethyl-carbamoyl)-3-phenyl-propyldisulfanylmethyl]-3-methylsulfanyl-propylcarbamoyloxy}-ethyl isobutyrate at 800 uM incubated for 1 to 60 mins by LC/MS analysis; type: ADME, cell-free
How it was run: (§1)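 Prodrug at 800 µM final concentration incubated at 37 °C in male Sprague-Dawley rat plasma (heparin lithium; 66 mg protein/mL) for 1, 5, 15, 30 and 60 min. Reaction stopped with absolute EtOH. Parent and metabolites monitored by LC/MS, in triplicate.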

Mus musculus [2] = test: Analgesic activity in OF1 mouse assessed as decrease in hindpaw licking at 50 mg/kg ,po administered 60 mins prior to formalin challenge by formalin test; type: functional; parameters: scale not given: the % may be the effect or the level left
How it was run: (§2)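 Male OF1 mice, 25e32 g, 50 mg/kg given orally in ethanol/0.5% methylcellulose in water (1.5/98.5) before formalin. After 30 min adaptation, 20 µL of 5% formalin injected s.c. into the hindpaw. Licking/biting of the injected paw timed by stop-watch during the early phase (0–5 min). Analgesia (%) versus vehicle, n = 6–8 per group.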

Mus musculus [3] = test: Antinociceptive activity in OF1 mouse assessed as increase in jump latency at 150 mg/kg, po by hot plate test; type: functional, organism-based
How it was run: (§3)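 Hot plate test in male OF1 mice (20–25 g). 150 mg/kg given per os in EtOH/PEG400/H2O (1/4/5). Jump latency recorded by stop-watch, cut-off 240 s, followed over time. Mean ± sem, n = 7–8 per group.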

Mus musculus [4] = test: Analgesic activity in OF1 mouse assessed as decrease in hindpaw licking at 50 mg/kg ,po administered 90 mins prior to formalin challenge by formalin test; type: functional; parameters: scale not given: the % may be the effect or the level left; how it was run: as §2
Mus musculus [5] = test: Analgesic activity in OF1 mouse assessed as decrease in hindpaw licking at 50 mg/kg ,po administered 20 mins prior to formalin challenge by formalin test; type: functional; parameters: scale not given: the % may be the effect or the level left; how it was run: as §2
Mus musculus [6] = test: Analgesic activity in OF1 mouse assessed as decrease in hindpaw licking at 50 mg/kg ,po administered 150 mins prior to formalin challenge by formalin test; type: functional; parameters: scale not given: the % may be the effect or the level left; how it was run: as §2
Mus musculus [7] = test: Analgesic activity in OF1 mouse assessed as decrease in hindpaw licking at 50 mg/kg ,po administered 210 mins prior to formalin challenge by formalin test relative to control; type: functional, organism-based; how it was run: as §2
Mus musculus [8] = test: Analgesic activity in OF1 mouse assessed as decrease in hindpaw licking at 50 mg/kg ,po administered 120 mins prior to formalin challenge by formalin test; type: functional; parameters: scale not given: the % may be the effect or the level left; how it was run: as §2
Plasma [9] = test: Prodrug conversion in Sprague-Dawley rat plasma assessed as formation of PL37 at 800 uM incubated for 1 to 60 mins by LC/MS analysis; type: ADME, cell-free; how it was run: as §1
Mus musculus [10] = test: Antinociceptive activity in OF1 mouse assessed as increase in jump latency at 10 mg/kg, iv by hot plate test; type: functional, organism-based
How it was run: (§4)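 Hot plate in male OF1 mice. 10 mg/kg given iv in EtOH/Cremophor/H2O (1/1/8) or EtOH/Tween 80/H2O (1/1/8). Jump latency recorded with a 240 s cut-off over a time course. n = 6 per group.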

Plasma [11] = test: Prodrug conversion in Sprague-Dawley rat plasma assessed as formation of (S)-2-((S)-3-(((S)-2-amino-4-(methylthio)butyl)disulfanyl)-2-benzylpropanamido)propanoic acid at 800 uM incubated for 1 to 60 mins by LC/MS analysis; type: ADME, cell-free; how it was run: as §1
Mus musculus [12] = test: Antinociceptive activity in po dosed OF1 mouse assessed as increase in jump latency by hot plate test; type: functional, organism-based; how it was run: as §3
Mus musculus [13] = test: Antinociceptive activity in iv dosed OF1 mouse assessed as increase in jump latency by hot plate test; type: functional, organism-based; how it was run: as §4
Aminopeptidase N = Aminopeptidase N (Homo sapiens, UniProt P15144); test: Inhibition of recombinant human Aminopeptidase N using L-Ala-beta-NA as substrate preincubated for 30 mins followed by substrate addition measured after 30 mins by fluorometry
Chain of Aminopeptidase N (P15144 whole entry): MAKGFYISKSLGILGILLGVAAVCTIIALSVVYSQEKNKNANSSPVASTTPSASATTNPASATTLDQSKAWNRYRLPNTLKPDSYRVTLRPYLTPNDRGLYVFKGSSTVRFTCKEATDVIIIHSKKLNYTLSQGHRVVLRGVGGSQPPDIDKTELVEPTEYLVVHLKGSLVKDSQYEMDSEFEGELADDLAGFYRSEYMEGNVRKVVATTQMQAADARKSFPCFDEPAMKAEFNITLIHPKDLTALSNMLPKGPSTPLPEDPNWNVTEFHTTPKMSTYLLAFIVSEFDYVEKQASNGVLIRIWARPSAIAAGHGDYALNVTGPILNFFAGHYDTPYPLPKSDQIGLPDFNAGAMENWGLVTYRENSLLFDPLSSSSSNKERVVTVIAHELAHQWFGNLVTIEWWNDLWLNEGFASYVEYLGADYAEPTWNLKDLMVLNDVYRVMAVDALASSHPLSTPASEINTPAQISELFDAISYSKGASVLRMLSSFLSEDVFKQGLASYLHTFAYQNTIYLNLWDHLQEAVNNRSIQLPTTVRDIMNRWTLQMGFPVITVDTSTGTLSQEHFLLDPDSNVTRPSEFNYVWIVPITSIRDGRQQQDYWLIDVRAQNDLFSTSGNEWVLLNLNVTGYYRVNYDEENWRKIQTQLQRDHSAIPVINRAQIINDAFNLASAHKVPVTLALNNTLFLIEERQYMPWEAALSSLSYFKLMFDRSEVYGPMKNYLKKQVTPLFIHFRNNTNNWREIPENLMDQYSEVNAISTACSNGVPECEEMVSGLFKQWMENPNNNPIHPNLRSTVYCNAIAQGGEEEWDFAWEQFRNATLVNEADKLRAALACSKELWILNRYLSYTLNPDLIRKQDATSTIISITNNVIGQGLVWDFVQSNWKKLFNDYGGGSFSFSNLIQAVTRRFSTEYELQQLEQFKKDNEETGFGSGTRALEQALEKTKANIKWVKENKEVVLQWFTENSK

Plasma [14] = test: Drug level in Sprague-Dawley rat plasma treated with 1-(1-{2-[(1-Ethoxycarbonyloxy-ethoxycarbonylmethyl)-carbamoyl]-3-phenyl-propyldisulfanylmethyl}-3-methylsulfanyl-propylcarbamoyloxy)-ethyl isobutyrate at 800 uM incubated for 1 to 60 mins by LC/MS analysis; type: ADME, cell-free; how it was run: as §1
Mus musculus [15] = test: Antiallodynic activity in po dosed OF1 mouse partial sciatic nerve ligation model assessed as increase in mechanical threshold to pressure at 25 mg/kg, po after 30 mins by von Frey test; type: functional
How it was run: (§5)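 PSNL mice (male OF1, 16–18 g; partial sciatic ligation of 33–50% under isoflurane). Oral gavage at 12.5, 25 or 50 mg/kg in EtOH/0.5% methylcellulose (1.5/98.5). Von Frey up-down withdrawal thresholds measured on ipsilateral and contralateral paws before dosing and at 30, 60 and 120 min. Kruskal-Wallis with Dunn's test.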

Mus musculus [16] = test: Antiallodynic activity in po dosed OF1 mouse partial sciatic nerve ligation model assessed as increase in mechanical threshold to pressure after 30 mins by von Frey test; type: functional, organism-based; how it was run: as §5
Mus musculus [17] = test: Antiallodynic activity in po dosed OF1 mouse partial sciatic nerve ligation model assessed as increase in mechanical threshold to pressure after 120 mins by von Frey test; type: functional, organism-based; how it was run: as §5
Mus musculus [18] = test: Antiallodynic activity in po dosed OF1 mouse partial sciatic nerve ligation model assessed as increase in mechanical threshold to pressure at 25 mg/kg, po after 120 mins by von Frey test; type: functional; how it was run: as §5
Mus musculus [19] = test: Antiallodynic activity in po dosed OF1 mouse partial sciatic nerve ligation model assessed as increase in mechanical threshold to pressure at 25 mg/kg, po after 60 mins by von Frey test; type: functional; how it was run: as §5
Mus musculus [20] = test: Antiallodynic activity in po dosed OF1 mouse partial sciatic nerve ligation model assessed as increase in mechanical threshold to pressure after 60 mins by von Frey test; type: functional, organism-based; how it was run: as §5
Mus musculus [21] = test: Antiallodynic activity in OF1 mouse partial sciatic nerve ligation model assessed as increase in mechanical threshold to pressure at 50 mg/kg, po after 45 to 60 mins by von Frey test; type: functional, organism-based
Mus musculus [22] = test: Antiallodynic activity in OF1 mouse partial sciatic nerve ligation model assessed as increase in mechanical threshold to pressure at 50 mg/kg, po after 45 mins by von Frey test; type: functional
How it was run: (§6)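 PSNL in male OF1 mice (16–18 g): under isoflurane, a tight ligation placed around 33–50% of the right sciatic nerve. 50 mg/kg given by oral gavage in EtOH/0.5% methylcellulose (1.5/98.5). Paw withdrawal threshold (g) measured with von Frey filaments by up-down method before dosing and at 45, 90 and 150 min. n = 5–7 per group.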

Mus musculus [23] = test: Antihyperalgesic activity in OF1 mouse partial sciatic nerve ligation model assessed as increase in […] threshold to thermal stimuli at 50 mg/kg, po measured at 90 mins by planar test relative to control; type: functional
How it was run: (§7)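 Male OF1 PSNL mice given 50 mg/kg orally in EtOH/0.5% methylcellulose in water (1.5/98.5). Thermal hyperalgesia assessed by plantar test as paw withdrawal to a thermal stimulus, expressed relative to the contralateral paw, at time points up to 150 min.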

Mus musculus [24] = test: Antiallodynic activity in OF1 mouse partial sciatic nerve ligation model assessed as increase in mechanical threshold to pressure at 50 mg/kg, po after 90 mins by von Frey test; type: functional; how it was run: as §6
Mus musculus [25] = test: Antihyperalgesic activity in OF1 mouse partial sciatic nerve ligation model assessed as increase in […] threshold to thermal stimuli at 50 mg/kg, po measured upto 150 mins by planar test; type: functional, organism-based; how it was run: as §7
Mus musculus [26] = test: Antiallodynic activity in OF1 mouse partial sciatic nerve ligation model assessed as increase in mechanical threshold to pressure at 50 mg/kg, po after 150 mins by von Frey test; type: functional; how it was run: as §6

## C[S+]([O-])CC[C@H](N)CS (some centres undefined)
Neprilysin
  Ki: > 10 µM

## CCOC(=O)OC(C)OC(=O)CNC(=O)[C@@H](CSSC[C@H](CCSC)NC(=O)OC(C)OC(=O)C(C)C)Cc1ccccc1 (some centres undefined)
Plasma [1]
  Drug metabolism: metabolite_detected
Mus musculus [2]
  Activity: 56%
Mus musculus [3]
  Activity: inactive
Mus musculus [4]
  Activity: 32%
Mus musculus [5]
  Activity: 25%
Mus musculus [6]
  Activity: 30%
Mus musculus [7]
  Activity: inactive
Mus musculus [8]
  Activity: 31%
Plasma [9]
  Drug metabolism: metabolite_notdetected
Mus musculus [10]
  Activity: inactive
Plasma [11]
  Drug metabolism: metabolite_detected

## C[S+]([O-])CC[C@H](N)CSSC[C@@H](Cc1ccccc1)C(=O)NCC(=O)O (some centres undefined)
Mus musculus [12]
  Activity: Active

## CSCC[C@@H](CSSC[C@@H](Cc1ccccc1)C(=O)NCC(=O)OCc1ccccc1)NC(=O)OC(C)OC(=O)C(C)C (some centres undefined)
Mus musculus [4]
  Activity: 34%
Mus musculus [13]
  Activity: inactive
Mus musculus [6]
  Activity: 26%
Mus musculus [7]
  Activity: inactive
Mus musculus [12]
  Activity: inactive

## CCOC(=O)OC(C)OC(=O)CNC(=O)[C@@H](CSSC[C@@H](N)CCSC)Cc1ccccc1.O=C(O)/C=C/C(=O)O (some centres undefined)
Mus musculus [2]
  Activity: 31%
Mus musculus [3]
  Activity: Active
Mus musculus [5]
  Activity: 62%
Mus musculus [8]
  Activity: inactive
Mus musculus [10]
  Activity: Active

## CCOC(=O)OC(C)OC(=O)CNC(=O)[C@@H](CSSC[C@H](CC[S+](C)[O-])NC(=O)OC(C)OC(=O)C(C)C)Cc1ccccc1 (some centres undefined)
Mus musculus [4]
  Activity: 39%
Mus musculus [13]
  Activity: inactive
Mus musculus [6]
  Activity: 38%
Mus musculus [7]
  Activity: inactive
Mus musculus [12]
  Activity: inactive

## CSCC[C@H](N)CSSC[C@@H](Cc1ccccc1)C(=O)NCC(=O)OCc1ccccc1
Mus musculus [12]
  Activity: Active

## O=C(O)C[C@H](NC(=O)C1(CS)CCCC1)C(=O)O
Aminopeptidase N
  Ki: > 10 µM

## CC(OC(=O)N[C@@H](CC[S+](C)[O-])CSSCC1(C(=O)N[C@@H](CC(=O)O)C(=O)O)CCCC1)OC(=O)C(C)C (some centres undefined)
Mus musculus [4]
  Activity: 46%
Mus musculus [13]
  Activity: inactive
Mus musculus [6]
  Activity: 47%
Mus musculus [7]
  Activity: inactive
Mus musculus [12]
  Activity: inactive

## C[S+]([O-])CC[C@H](N)CSSC[C@@H](Cc1ccccc1)C(=O)NCC(=O)OCc1ccccc1 (some centres undefined)
Mus musculus [12]
  Activity: Active

## CSCC[C@H](N)CSSC[C@@H](Cc1ccccc1)C(=O)NCC(=O)O
Mus musculus [12]
  Activity: Active
Plasma [14]
  Drug metabolism: metabolite_detected

## CC(OC(=O)N[C@@H](CC[S+](C)[O-])CSSC[C@@H](Cc1ccccc1)C(=O)NCC(=O)O)OC(=O)C(C)C (some centres undefined)
Mus musculus [15]
  Activity: 40%
Mus musculus [16]
  Activity: Dose-dependent effect
Mus musculus [17]
  Activity: Dose-dependent effect
Mus musculus [4]
  Activity: 39%
Mus musculus [13]
  Activity: inactive
Mus musculus [6]
  Activity: 38%
Mus musculus [18]
  Activity: 63%
Mus musculus [7]
  Activity: inactive
Mus musculus [12]
  Activity: inactive
Mus musculus [19]
  Activity: 52%
Mus musculus [20]
  Activity: Dose-dependent effect
Mus musculus [21]
  Activity: Active

## CCOC(=O)OC(C)OC(=O)CNC(=O)[C@@H](CSSC[C@@H](N)CC[S+](C)[O-])Cc1ccccc1 (some centres undefined)
Mus musculus [12]
  Activity: Active

## CC(OC(=O)N[C@@H](CC[S+](C)[O-])CSSC[C@@H](Cc1ccccc1)C(=O)NCC(=O)OCc1ccccc1)OC(=O)C(C)C (some centres undefined)
Mus musculus [4]
  Activity: 39%
Mus musculus [13]
  Activity: inactive
Mus musculus [6]
  Activity: 38%
Mus musculus [7]
  Activity: inactive
Mus musculus [12]
  Activity: inactive

## O=C(O)CNC(=O)C(CS)Cc1ccccc1 (centres undefined) [THIORPHAN]
Aminopeptidase N
  Ki: > 10 µM

## CSCC[C@@H](CSSC[C@@H](Cc1ccccc1)C(=O)NCC(=O)O)NC(=O)OC(C)OC(=O)C(C)C (some centres undefined)
Mus musculus [4]
  Activity: 34%
Mus musculus [13]
  Activity: inactive
Mus musculus [6]
  Activity: 31%
Mus musculus [7]
  Activity: inactive
Mus musculus [12]
  Activity: inactive
Mus musculus [22]
  Activity: 64%
Mus musculus [23]
  Activity: 100%
Mus musculus [24]
  Activity: 56%
Mus musculus [25]
  Activity: Active
Plasma [14]
  Drug metabolism: metabolite_detected
Mus musculus [26]
  Activity: 18%

## C[S+]([O-])CC[C@H](N)CSSCC1(C(=O)N[C@@H](CC(=O)O)C(=O)O)CCCC1 (some centres undefined)
Mus musculus [12]
  Activity: Active
